Data as given in PMC6427685 (Journal of Enzyme Inhibition and Medicinal Chemistry, 2019).
Where two headings read alike, the source gives them in different places.

Columns and labels:
[1] = target: Recombinant M. tuberculosis MbtI (Mycobacterium tuberculosis, UniProt P9WFX1); assay: biochemical; details: for remaining activity at 100 µM: pH 7.5, read-out: Residual activity at 100 µM (%)
Cell viability assay = format: cell-based; details: human, MRC5 human fibroblast lung cells
Method in brief: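 MRC5 human lung fibroblasts were kept at 37 °C in humidified 5% CO2 and seeded in 96-well plates. The next day, vehicle or test compound was added at 200 to 0.01 µM.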

Chain of Recombinant M. tuberculosis MbtI (P9WFX1 whole entry): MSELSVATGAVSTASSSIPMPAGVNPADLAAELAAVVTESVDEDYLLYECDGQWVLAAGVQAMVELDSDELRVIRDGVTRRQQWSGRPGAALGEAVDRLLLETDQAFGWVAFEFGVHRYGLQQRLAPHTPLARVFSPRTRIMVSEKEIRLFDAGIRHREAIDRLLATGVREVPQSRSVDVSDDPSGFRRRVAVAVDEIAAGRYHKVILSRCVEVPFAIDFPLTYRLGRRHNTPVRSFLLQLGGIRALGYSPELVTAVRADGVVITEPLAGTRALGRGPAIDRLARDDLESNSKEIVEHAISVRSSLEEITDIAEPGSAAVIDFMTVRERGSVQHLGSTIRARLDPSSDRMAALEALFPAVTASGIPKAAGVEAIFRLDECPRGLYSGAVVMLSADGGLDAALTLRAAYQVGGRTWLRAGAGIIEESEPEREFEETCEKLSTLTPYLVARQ

Compound | IC50 [1] | remaining activity at 100 µM [1] | IC50 at 96 h (Cell viability assay) | Residual activity at 100 µM (%) ([1]; compound at 100 µM, 50 µM chorismic acid, 37 °C, pH 7.5) | IC50 ([1]; read-out: MbtI IC50)
O=C(O)c1ccc(-c2ccc(C(F)(F)F)cc2O)o1 [1d] | 35.9 ± 10.3 µM | 16.8 ± 2.7% |  |  | 
O=C(O)c1ccc(-c2ccc([N+](=O)[O-])cc2C(F)(F)F)o1 [1p] |  | 25.1 ± 3.7% | > 100 µM |  | 
Nc1cc([N+](=O)[O-])ccc1-c1ccc(C(=O)O)o1 [1n] | 24.2 ± 5.4 µM | 13.5 ± 3.8% |  |  | 
O=C(O)c1ccc(-c2ccc([N+](=O)[O-])cc2O)o1 [1l] | 29.8 ± 4.2 µM | 13.9 ± 4% |  |  | 
Nc1cc(C(F)(F)F)ccc1-c1ccc(C(=O)O)o1 [1f] | 34.6 ± 10.9 µM | 13.1 ± 2.4% |  |  | 
O=C(O)c1ccc(-c2ccc(C(F)(F)F)cc2Br)o1 [1c] |  | 38 ± 3.7% |  |  | 
N#Cc1cc([N+](=O)[O-])ccc1-c1ccc(C(=O)O)o1 [1o, 5-(2-cyano-4-nitro-phenyl)furan-2-carboxylate] |  |  |  | 5.0 ± 1.9% | 24.4 ± 5.9 µM
Cc1cc([N+](=O)[O-])ccc1-c1ccc(C(=O)O)o1 [1m] | 28.5 ± 1.5 µM | 13.2 ± 5.8% |  |  | 
O=C(O)c1ccc(-c2ccc(C(F)(F)F)cc2F)o1 [1b] | 27.6 ± 7.3 µM | 6.1 ± 1.1% |  |  | 
O=C(O)c1ccc(-c2ccc([N+](=O)[O-])cc2Br)o1 [1j] |  | 32.1 ± 2.4% |  |  | 
O=C(O)c1ccc(-c2ccc([N+](=O)[O-])cc2F)o1 [1k] |  | 26.4 ± 4.8% |  |  | 
Cc1cc(C(F)(F)F)ccc1-c1ccc(C(=O)O)o1 [1e] | 31.5 ± 9.6 µM | 19.3 ± 2.2% |  |  | 
N#Cc1cc(C(F)(F)F)ccc1-c1ccc(C(=O)O)o1 [1g, 5-(2-cyano-4-(trifluoromethyl)phenyl)furan-2-carboxylic acid] | 18.5 ± 3.2 µM | 5.7 ± 1.5% |  |  | 
